The text below walks through data of ChEMBL document CHEMBL1124241, “Arylformamidines with antinociceptive properties” (1988).

Holding throughout (type): functional
Experiment [1] is filed under the species Mus musculus. As to the kind of experiment: Analgesic activity was determined in mouse writhing test. An outline of the steps: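 Mice received test compound sc; 30 min later 0.2 mL of 0.08 N HCl was given ip. Animals were watched for 15 min for absence of abdominal stretching (writhing). Activity was expressed as ED50 in mg/kg.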
The subject of experiment [2] is Rattus norvegicus. As to the kind of experiment: Hypotensive activity in the rat as change in blood pressure (mmHg) at 4 hr after a 50 mg/kg oral dose of the compound. Summed up:
(§1)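 Conscious restrained female Sprague-Dawley rats fitted with chronic indwelling aortic cannulas exteriorized at the nape. Towel restraint kept sympathetic tone high. Blood pressure was recorded directly by transducer and polygraph at 4 and 24 h after oral dosing in carboxymethylcellulose vehicle at 10 mL/kg. A change of ±5 mmHg was taken as not significant.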

Experiment [3] concerns Rattus norvegicus. As to the kind of experiment: Hypotensive activity in the rat as change in blood pressure (mmHg) at 24 hr after of 50 mg/kg oral dose of the compound. An outline of the steps:
as §1

The test system of experiment [4] is Rattus norvegicus. As to the kind of experiment: Hypotensive activity in the rat as change in blood pressure (mmHg) at 24 hr after of 50 mg/kg oral dose of the compound; Bradycardia. An outline of the steps:
as §1

Experiment [5] deals with Mus musculus. In words: Analgesic activity was determined in mouse writhing test by intraperitoneal administration of 0.2 mL of 0.08 N HCl 30 min after the subcutaneous injection of the compound(expt.2). The note with it: 0.5 h. On the technique in general: Writhing tests count abdominal constrictions after an irritant is injected.
For experiment [6], the system named is Mus musculus. As to the kind of experiment: Analgesic activity was determined in mouse tail flick writhing test by intraperitoneal administration of 0.2 mL of 0.08 N HCl 30 min after the subcutaneous injection of the compound.
The test system of experiment [7] is Mus musculus. As to the kind of experiment: Analgesic activity was determined in mouse pinch writhing test by intraperitoneal administration of 0.2 mL of 0.08 N HCl 30 min after the subcutaneous injection of the compound.

As usually defined, the ED50 is the dose at which the effect has come halfway, by size or by number of responders.

In turn, `CCOC(=O)c1cc(C)c(/N=C/N(C)C)c(C)c1.Cl` registered an ED50 in experiment [1] (Mus musculus) above 50 mg/kg.

In experiment [1] (Mus musculus), `C/N=C\Nc1cc(Cl)ccc1Cl.Cl` yielded an ED50 above 50 mg/kg. In addition, the results for the BP in experiment [2] and in experiment [3] were 3 mmHg and 5 mmHg, respectively.

As to `Cc1ccc(/N=C/N(C)C)c(C)c1.Cl`, in experiment [1] (Mus musculus), the ED50 was 0.1 mg/kg.

In the case of `CCOC(=O)C(C)(OC(C)=O)c1cc(C)c(/N=C/N(C)C)c(C)c1` (centres undefined), the ED50 in experiment [1] (Mus musculus) was above 50 mg/kg.

In experiment [1] (Mus musculus), `C/N=C\Nc1ccc(Cl)c(Cl)c1.Cl` returned an ED50 above 50 mg/kg. For the same compound, the BP in experiment [2] is 0 mmHg; in experiment [3] it was -3 mmHg.

In experiment [1] (Mus musculus), `Cc1cccc(C)c1/N=C/N(C)C.Cl` returned an ED50 of 0.1 mg/kg. Moreover, the BP in experiment [2] is -15 mmHg; in experiment [3] it was -21 mmHg.

`CN(C)/C=N/c1ccc(Cl)c(Cl)c1.Cl` returned an ED50 in experiment [1] (Mus musculus) above 50 mg/kg. In addition, the BP in experiment [2] is 0 mmHg; in experiment [3], 2 mmHg.

Consider `CN(C)/C=N/c1c(Cl)cccc1Cl.Cl`, for which, in experiment [1] (Mus musculus), the ED50 is 3 mg/kg. In addition, the BP is recorded as -4 mmHg in experiment [4] and -24 mmHg in experiment [2].

Consider `Clc1cccc(Cl)c1NC1=NCCN1` [CLONIDINE], for which the ED50 in experiment [1] (Mus musculus) was determined as 0.02 mg/kg. In experiment [2], this compound returned a BP of -29 mmHg.

Consider `C/N=C\Nc1ccc(Cl)cc1Cl`, for which, in experiment [1] (Mus musculus), the ED50 is above 50 mg/kg.

In experiment [1] (Mus musculus), `Cc1cccnc1/N=C/N(C)C.Cl` showed an ED50 above 50 mg/kg. Moreover, the BP turned out to be 8 mmHg in experiment [2] and 9 mmHg in experiment [3].

In experiment [1] (Mus musculus), `C/N=C\Nc1ccccc1Cl` returned an ED50 of 35 mg/kg.

For `CCOC(=O)C(C)(O)c1cc(C)c(/N=C/N(C)C)c(C)c1` (centres undefined), in experiment [1] (Mus musculus), the ED50 was above 50 mg/kg.

As for `Cc1cc(C(O)c2ccc(Cl)cc2)cc(C)c1/N=C/N(C)C` (centres undefined), the ED50 in experiment [1] (Mus musculus) is above 50 mg/kg.

Regarding `Cc1cc(C(C)O)cc(C)c1/N=C/N(C)C` (centres undefined), in experiment [1] (Mus musculus), the 50% effect level (ED50) was put at a dose of 40 mg/kg.

In the case of `CN(C)/C=N/c1cc(Cl)ccc1Cl.Cl`, in experiment [1] (Mus musculus), the ED50 is above 50 mg/kg. The BP is -5 mmHg in experiment [2] and -4 mmHg in experiment [3].

In the case of `C/N=C\Nc1c(C)cc(C)cc1C`, the ED50 in experiment [1] (Mus musculus) came out at 0.11 mg/kg.

As for `CC(=O)OC(C)c1cc(C)c(/N=C/N(C)C)c(C)c1` (centres undefined), the ED50 in experiment [1] (Mus musculus) is above 30 mg/kg.

In the case of `Cc1cc(C)c(/N=C/N(C)C)c(C)c1.Cl`, the ED50 in experiment [1] (Mus musculus) came to 0.4 mg/kg; in experiment [5] it was 0.37 mg/kg. In addition, the values for the BP in experiment [2] and in experiment [3] were -10 mmHg and 2 mmHg, respectively.

In experiment [1] (Mus musculus), `C/N=C\Nc1ccc(C)cc1C.Cl` displayed an ED50 of 0.02 mg/kg. Besides, the BP in experiment [4] is -19 mmHg; in experiment [2], -10 mmHg.

The compound `Cc1cc(C(O)c2ccc(Cl)c(Cl)c2)cc(C)c1/N=C/N(C)C` (centres undefined) yielded an ED50 in experiment [1] (Mus musculus) above 50 mg/kg.

For `C/N=C\Nc1cccc(Cl)c1Cl`, the ED50 in experiment [1] (Mus musculus) amounted to 0.8 mg/kg.

As to `C/N=C\Nc1c(Cl)cccc1Cl.Cl`, the ED50 in experiment [1] (Mus musculus) turned out to be 4.4 mg/kg. Besides, the figures for the BP in experiment [4] and in experiment [2] were -13 mmHg and -21 mmHg, respectively.

In the case of `CCOC(=O)C(C)c1cc(C)c(/N=C/N(C)C)c(C)c1` (centres undefined), the ED50 in experiment [6] is 18 mg/kg; in experiment [1] it was 8 mg/kg; in experiment [1] (Mus musculus), above 50 mg/kg; in experiment [7], 22 mg/kg.
